Drawing on ChEMBL document CHEMBL4145631, “Riluzole-Triazole Hybrids as Novel Chemical Probes for Neuroprotection in Amyotrophic Lateral Sclerosis” (ACS Med Chem Lett, 2018), this text covers Activity for 21 compounds.

Activity calls are given as the source filed them. No rule for the calls is given here.

Experiment [1] relates to Cortical neurone. Briefly: Neuroprotective activity against kainate-induced cell damage in mouse primary cortical neurons assessed as reversal of kainate-induced reduction in calcium flux by fura-2-AM dye based fluorescence assay. The experiment is classed as functional. The procedure, abridged:
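Mouse primary cortical neurons loaded with fura-2AM for 45 min, washed, then depolarized with 10 mM KCl to drive Ca2+ entry through voltage-gated calcium channels. Flux read on a plate-based system.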

The species entered for experiment [2] is Mus musculus. The experiment is described as follows: Neuroprotective activity against kainate-induced cell death in mouse primary motor neurons by caspase activation method. The class given is functional.
Experiment [3] is filed under the species Mus musculus. The experiment is described as follows: Neuroprotective activity against kainate-induced cell death in mouse primary motor neurons by MTT assay. The experiment is classed as functional.
The subject of experiment [4] is Cortical neurone. Briefly: Neuroprotective activity against kainate-induced cell death in mouse primary cortical neurons by caspase activation method. The class given is functional, cell-based.
Experiment [5] has as its system Cortical neurone. Briefly: Neuroprotective activity against kainate-induced cell death in mouse primary cortical neurons by cell counting method. The experiment is classed as functional, cell-based.
The species named for experiment [6] is Mus musculus. Briefly: Neuroprotective activity against kainate-induced cell death in mouse primary motor neurons by cell counting method. The experiment is classed as functional.
In experiment [7] the test system is Cortical neurone. The experiment is described as follows: Neuroprotective activity against kainate-induced cell death in mouse primary cortical neurons by MTT assay. The experiment is classed as functional, cell-based.
In experiment [8] the test system is Cortical neurone. Briefly: Neuroprotective activity against kainate-induced cell damage in mouse primary cortical neurons assessed as reduction in kainate-induced neurofilament loss by measuring increase in MAPK level at 1 uM pretreated followed by kainate challenge measured after 18 hrs by fluorescence assay. The class given is functional, cell-based. The following applies: in the assay text read “MAP2” for “MAPK”. An outline of the steps: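 Mouse primary cortical neurons cultured as previously described; dendritic processes stained with anti-MAP2 antibody. Cell-profile perimeter measured by image analysis, each condition normalized to kainate-only.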

For the compound `CC(C)Cc1cn(CCn2c(=N)sc3cc(OC(F)(F)F)ccc32)nn1`, the outcome with Cortical neurone [1] was Active. Besides, the outcome in the experiment filed under Mus musculus [2], in the experiment filed under Mus musculus [3], with Cortical neurone [4], in the experiment on Cortical neurone [5], in the experiment listed under Mus musculus [6] and with Cortical neurone [7] was inactive. Also, the outcome in the experiment on Cortical neurone [8] was inactive.
Regarding `N=c1sc2cc(OC(F)(F)F)ccc2n1CCn1cc(-c2ccc(Cl)cc2)nn1`, the result in the experiment on Cortical neurone [1] was Active. For the same compound, the outcome in the experiment listed under Mus musculus [2], in the experiment listed under Mus musculus [3], with Cortical neurone [4], with Cortical neurone [5], in the experiment listed under Mus musculus [6] and in the experiment on Cortical neurone [7] was inactive. The outcome with Cortical neurone [8] was inactive.
Regarding `CCCc1ccc(-c2cn(CCn3c(=N)sc4cc(OC(F)(F)F)ccc43)nn2)cc1`, in the experiment with Cortical neurone [1], the outcome was Active. Further, the result in the experiment filed under Mus musculus [2], in the experiment filed under Mus musculus [3], in the experiment with Cortical neurone [4], in the experiment with Cortical neurone [5], in the experiment listed under Mus musculus [6] and with Cortical neurone [7] was inactive. In addition, the result with Cortical neurone [8] was inactive.
Consider `N=c1sc2cc(OC(F)(F)F)ccc2n1CCn1cc(-c2ccc(N)cc2)nn1`, for which the outcome in the experiment with Cortical neurone [1] was Active. Further, the result in the experiment filed under Mus musculus [2], in the experiment listed under Mus musculus [3], in the experiment with Cortical neurone [4], with Cortical neurone [5], in the experiment filed under Mus musculus [6] and with Cortical neurone [7] was inactive. Besides, the outcome in the experiment with Cortical neurone [8] was inactive.
As for `N=c1sc2cc(OC(F)(F)F)ccc2n1CCn1cc(-c2cc(F)c(F)c(F)c2)nn1`, the result in the experiment with Cortical neurone [1] was Active. The result in the experiment filed under Mus musculus [2], in the experiment filed under Mus musculus [3], in the experiment with Cortical neurone [4], with Cortical neurone [5], in the experiment filed under Mus musculus [6] and in the experiment on Cortical neurone [7] was inactive. In addition, in the experiment with Cortical neurone [8], the outcome was inactive.
Turning to `COc1ccccc1-c1cn(CCn2c(=N)sc3cc(OC(F)(F)F)ccc32)nn1`, the result in the experiment with Cortical neurone [1] was Active. Moreover, the result in the experiment filed under Mus musculus [2], in the experiment filed under Mus musculus [3], in the experiment on Cortical neurone [4], in the experiment on Cortical neurone [5], in the experiment filed under Mus musculus [6] and in the experiment on Cortical neurone [7] was inactive. For the same compound, in the experiment with Cortical neurone [8], the result was inactive.
For the compound `N=c1sc2cc(OC(F)(F)F)ccc2n1CCn1cc(-c2ccccc2Br)nn1`, the result with Cortical neurone [1] was Active. The outcome in the experiment filed under Mus musculus [2], in the experiment filed under Mus musculus [3], with Cortical neurone [4], with Cortical neurone [5], in the experiment filed under Mus musculus [6] and in the experiment with Cortical neurone [7] was inactive. Further, in the experiment with Cortical neurone [8], the result was inactive.
In the case of `N=c1sc2cc(OC(F)(F)F)ccc2n1CCn1cc(C2CC2)nn1`, the result in the experiment on Cortical neurone [1] was Active. In addition, the result in the experiment listed under Mus musculus [2], in the experiment filed under Mus musculus [3], in the experiment with Cortical neurone [4], in the experiment with Cortical neurone [5], in the experiment filed under Mus musculus [6] and with Cortical neurone [7] was inactive. Further, the outcome in the experiment with Cortical neurone [8] was inactive.
`N=c1sc2cc(OC(F)(F)F)ccc2n1CCn1cc(-c2cc(C(F)(F)F)cc(C(F)(F)F)c2)nn1`: the outcome in the experiment on Cortical neurone [1] was Active. In addition, the result in the experiment filed under Mus musculus [2], in the experiment listed under Mus musculus [3], in the experiment with Cortical neurone [4], in the experiment on Cortical neurone [5], in the experiment listed under Mus musculus [6] and with Cortical neurone [7] was inactive. For the same compound, the outcome with Cortical neurone [8] was inactive.
As for `N=c1sc2cc(OC(F)(F)F)ccc2n1CCn1cc(-c2ccccc2C(F)(F)F)nn1`, in the experiment with Cortical neurone [1], the result was Active. The outcome in the experiment listed under Mus musculus [2], in the experiment listed under Mus musculus [3], in the experiment on Cortical neurone [4], in the experiment with Cortical neurone [5], in the experiment filed under Mus musculus [6] and in the experiment with Cortical neurone [7] was inactive. In addition, in the experiment on Cortical neurone [8], the result was inactive.
For the compound `COc1ccc(-c2cn(CCn3c(=N)sc4cc(OC(F)(F)F)ccc43)nn2)cc1`, the result in the experiment with Cortical neurone [1] was Active. Moreover, the outcome in the experiment filed under Mus musculus [2], in the experiment listed under Mus musculus [3], in the experiment with Cortical neurone [4], in the experiment on Cortical neurone [5], in the experiment listed under Mus musculus [6] and with Cortical neurone [7] was inactive. The result in the experiment with Cortical neurone [8] was inactive.
As for `CC(C)(C)c1cn(CCn2c(=N)sc3cc(OC(F)(F)F)ccc32)nn1`, the outcome with Cortical neurone [1] was Active. The result in the experiment listed under Mus musculus [2], in the experiment listed under Mus musculus [3], with Cortical neurone [4], in the experiment with Cortical neurone [5], in the experiment listed under Mus musculus [6] and with Cortical neurone [7] was inactive. Further, the result in the experiment on Cortical neurone [8] was inactive.
Turning to `N=c1sc2cc(OC(F)(F)F)ccc2n1CCn1cc(C2CCCC2)nn1`, the result in the experiment with Cortical neurone [1] was Active. Further, the result in the experiment filed under Mus musculus [2], in the experiment listed under Mus musculus [3], with Cortical neurone [4], with Cortical neurone [5], in the experiment filed under Mus musculus [6] and in the experiment with Cortical neurone [7] was inactive. In addition, the result with Cortical neurone [8] was inactive.
For `N=c1sc2cc(OC(F)(F)F)ccc2n1CCn1cc(CCc2ccccc2)nn1`, in the experiment with Cortical neurone [1], the outcome was Active. Also, the result in the experiment filed under Mus musculus [2], in the experiment filed under Mus musculus [3], in the experiment with Cortical neurone [4], in the experiment on Cortical neurone [5], in the experiment listed under Mus musculus [6] and in the experiment with Cortical neurone [7] was inactive. In addition, the result in the experiment on Cortical neurone [8] was inactive.
For `N=c1sc2cc(OC(F)(F)F)ccc2n1CCn1cc(-c2ccccc2F)nn1`, the outcome in the experiment with Cortical neurone [1] was Active. The outcome in the experiment filed under Mus musculus [2], in the experiment filed under Mus musculus [3], with Cortical neurone [4], with Cortical neurone [5], in the experiment filed under Mus musculus [6] and in the experiment with Cortical neurone [7] was inactive. In addition, in the experiment with Cortical neurone [8], the outcome was inactive.
For `N=c1sc2cc(OC(F)(F)F)ccc2n1CCn1cc(-c2cccc(N)c2)nn1`, the result in the experiment with Cortical neurone [1] was Active. Further, the result in the experiment filed under Mus musculus [2], in the experiment filed under Mus musculus [3], with Cortical neurone [4], with Cortical neurone [5], in the experiment listed under Mus musculus [6] and in the experiment on Cortical neurone [7] was inactive. Also, the outcome in the experiment on Cortical neurone [8] was inactive.
`N=c1sc2cc(OC(F)(F)F)ccc2n1CCn1cc(-c2cc(F)cc(F)c2)nn1`: the outcome in the experiment with Cortical neurone [1] was Active. Also, the result in the experiment listed under Mus musculus [2], in the experiment filed under Mus musculus [3], in the experiment on Cortical neurone [4], with Cortical neurone [5], in the experiment filed under Mus musculus [6] and in the experiment on Cortical neurone [7] was inactive. Besides, the result in the experiment with Cortical neurone [8] was inactive.
Take `CCCCc1ccc(-c2cn(CCn3c(=N)sc4cc(OC(F)(F)F)ccc43)nn2)cc1`: the outcome in the experiment with Cortical neurone [1] was Active. The outcome in the experiment listed under Mus musculus [2], in the experiment filed under Mus musculus [3], in the experiment on Cortical neurone [4], in the experiment on Cortical neurone [5], in the experiment filed under Mus musculus [6] and with Cortical neurone [7] was inactive. Moreover, the result in the experiment with Cortical neurone [8] was inactive.
Consider `Cn1cncc1-c1cn(CCn2c(=N)sc3cc(OC(F)(F)F)ccc32)nn1`, for which the outcome in the experiment with Cortical neurone [1] was Active. In addition, the result in the experiment filed under Mus musculus [2], in the experiment filed under Mus musculus [3], with Cortical neurone [4], in the experiment with Cortical neurone [5], in the experiment listed under Mus musculus [6] and in the experiment on Cortical neurone [7] was inactive. Further, the outcome in the experiment on Cortical neurone [8] was inactive.
For `Cc1ccccc1-c1cn(CCn2c(=N)sc3cc(OC(F)(F)F)ccc32)nn1`, the result with Cortical neurone [1] was Active. For the same compound, the result in the experiment filed under Mus musculus [2], in the experiment listed under Mus musculus [3], with Cortical neurone [4], with Cortical neurone [5], in the experiment filed under Mus musculus [6] and in the experiment on Cortical neurone [7] was inactive. Further, in the experiment on Cortical neurone [8], the result was inactive.
In the case of `N=c1sc2cc(OC(F)(F)F)ccc2n1CCn1cc(-c2ccc(C(=O)O)cc2)nn1`, the outcome in the experiment on Cortical neurone [1] and in the experiment on Cortical neurone [8] was Active. Moreover, the result in the experiment listed under Mus musculus [2], in the experiment filed under Mus musculus [3], in the experiment on Cortical neurone [4], in the experiment on Cortical neurone [5], in the experiment filed under Mus musculus [6] and with Cortical neurone [7] was inactive.
